By Ki is commonly meant the dissociation constant of the complex between target and ligand, obtained from inhibition or displacement. A high value points to weaker binding. One may read the bioavailability as the share of a dose that reaches the circulation, judged against a reference dose that is usually intravenous. Read a low bioavailability as little systemic uptake.

The target of data set [1] is T1, Adrenergic receptor alpha-1 (Homo sapiens, UniProt P35348+P25100+P35368).
T1 sequence (P35348 whole entry): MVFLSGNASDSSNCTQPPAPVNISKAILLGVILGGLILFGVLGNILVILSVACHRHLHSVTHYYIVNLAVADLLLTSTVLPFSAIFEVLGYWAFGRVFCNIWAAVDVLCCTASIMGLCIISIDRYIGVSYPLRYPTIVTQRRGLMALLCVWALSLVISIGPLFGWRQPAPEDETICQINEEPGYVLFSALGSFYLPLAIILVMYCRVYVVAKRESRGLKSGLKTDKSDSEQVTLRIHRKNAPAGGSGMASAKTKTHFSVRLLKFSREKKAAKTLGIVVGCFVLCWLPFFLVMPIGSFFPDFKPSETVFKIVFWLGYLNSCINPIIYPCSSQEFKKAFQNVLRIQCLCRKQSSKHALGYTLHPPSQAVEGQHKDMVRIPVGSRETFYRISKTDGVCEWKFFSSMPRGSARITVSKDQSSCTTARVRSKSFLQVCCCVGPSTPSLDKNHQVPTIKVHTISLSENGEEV
T1 sequence (P25100 whole entry): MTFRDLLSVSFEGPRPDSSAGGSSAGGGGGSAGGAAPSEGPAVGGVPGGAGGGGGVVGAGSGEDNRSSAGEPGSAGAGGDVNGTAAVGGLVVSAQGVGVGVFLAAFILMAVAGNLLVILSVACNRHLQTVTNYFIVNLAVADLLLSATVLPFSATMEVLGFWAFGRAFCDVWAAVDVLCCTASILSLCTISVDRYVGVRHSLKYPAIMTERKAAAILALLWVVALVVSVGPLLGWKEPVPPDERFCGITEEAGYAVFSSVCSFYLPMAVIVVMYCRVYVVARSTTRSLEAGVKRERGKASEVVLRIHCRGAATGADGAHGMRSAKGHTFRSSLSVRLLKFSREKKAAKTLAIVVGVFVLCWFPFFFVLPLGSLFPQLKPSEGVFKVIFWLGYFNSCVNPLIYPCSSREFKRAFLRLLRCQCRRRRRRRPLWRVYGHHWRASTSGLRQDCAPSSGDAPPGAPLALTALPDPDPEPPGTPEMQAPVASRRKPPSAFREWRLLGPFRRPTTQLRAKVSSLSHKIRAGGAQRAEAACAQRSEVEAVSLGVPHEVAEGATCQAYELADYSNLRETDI
T1 sequence (P35368 whole entry): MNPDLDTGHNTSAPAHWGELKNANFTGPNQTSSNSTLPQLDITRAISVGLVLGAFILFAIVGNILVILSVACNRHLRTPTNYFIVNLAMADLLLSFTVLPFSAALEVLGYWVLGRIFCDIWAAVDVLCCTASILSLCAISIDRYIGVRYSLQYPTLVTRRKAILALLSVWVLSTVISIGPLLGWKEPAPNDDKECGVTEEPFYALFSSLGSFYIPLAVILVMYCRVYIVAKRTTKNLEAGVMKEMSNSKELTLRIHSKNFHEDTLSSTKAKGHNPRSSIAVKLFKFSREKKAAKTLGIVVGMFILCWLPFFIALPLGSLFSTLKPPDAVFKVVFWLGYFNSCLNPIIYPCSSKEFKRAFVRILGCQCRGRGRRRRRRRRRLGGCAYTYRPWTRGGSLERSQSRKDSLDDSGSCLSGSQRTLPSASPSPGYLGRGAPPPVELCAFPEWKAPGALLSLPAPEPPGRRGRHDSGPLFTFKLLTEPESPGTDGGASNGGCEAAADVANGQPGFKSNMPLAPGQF
As to the kind of experiment: Binding affinity against Alpha1 adrenergic receptor. It counts as protein assay.

The target in data set [2] is 5-hydroxytryptamine receptor 6 (Homo sapiens, UniProt P50406). As to the kind of experiment: Binding affinity against 5-Hydroxy tryptamine 6 receptor.
Chain of 5-hydroxytryptamine receptor 6 (P50406 whole entry): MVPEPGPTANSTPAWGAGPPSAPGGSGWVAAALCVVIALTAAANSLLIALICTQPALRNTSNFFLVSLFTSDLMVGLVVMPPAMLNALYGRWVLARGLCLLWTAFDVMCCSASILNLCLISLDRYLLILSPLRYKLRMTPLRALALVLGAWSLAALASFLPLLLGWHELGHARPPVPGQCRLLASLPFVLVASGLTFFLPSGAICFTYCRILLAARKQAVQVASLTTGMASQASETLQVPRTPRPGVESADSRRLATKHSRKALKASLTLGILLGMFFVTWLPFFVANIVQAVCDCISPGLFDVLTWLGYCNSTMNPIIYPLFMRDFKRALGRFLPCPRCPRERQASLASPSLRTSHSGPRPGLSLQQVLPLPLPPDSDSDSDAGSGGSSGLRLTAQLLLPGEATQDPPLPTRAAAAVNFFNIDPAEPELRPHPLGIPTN
The target of data set [3] is 5-hydroxytryptamine receptor 7 (Homo sapiens, UniProt P34969). As to the kind of experiment: Binding affinity against 5-Hydroxy tryptamine 7 receptor. The procedure, abridged: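 Membranes from CHO cells expressing human 5-HT7, homogenized, pelleted at 18,000g, stored at -80 °C. Each well held 30 µg protein in 50 mM HEPES. Incubation was 60 min at 25 °C with 0.1-1000 nM compound and 1 nM [3H]-5-carboxamidotryptamine; nonspecific binding was defined with 10 µM serotonin. Stopped with ice-cold HEPES, GF/B filtration, scintillation counting. Ki by nonlinear regression; triplicate or more.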
Chain of 5-hydroxytryptamine receptor 7 (P34969 whole entry): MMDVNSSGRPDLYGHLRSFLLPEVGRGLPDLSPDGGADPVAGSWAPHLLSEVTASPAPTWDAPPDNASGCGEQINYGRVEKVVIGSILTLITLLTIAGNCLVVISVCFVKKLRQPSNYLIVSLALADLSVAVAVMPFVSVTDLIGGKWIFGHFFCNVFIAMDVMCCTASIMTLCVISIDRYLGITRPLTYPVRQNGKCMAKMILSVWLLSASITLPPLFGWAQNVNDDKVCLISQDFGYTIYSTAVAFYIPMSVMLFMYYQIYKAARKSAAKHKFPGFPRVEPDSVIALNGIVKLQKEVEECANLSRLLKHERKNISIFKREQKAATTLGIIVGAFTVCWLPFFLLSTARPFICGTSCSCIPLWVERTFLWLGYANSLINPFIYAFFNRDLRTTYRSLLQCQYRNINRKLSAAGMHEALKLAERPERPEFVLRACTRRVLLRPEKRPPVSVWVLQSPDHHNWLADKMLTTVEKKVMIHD

The nature of data set [4]: Oral bioavailability in rat. The class given is ADME, organism-based. The following applies: in vivo.
Data set [5] has as its target T2, 5-hydroxytryptamine receptor 2C (Homo sapiens, UniProt P28335).
T2 sequence (P28335 whole entry): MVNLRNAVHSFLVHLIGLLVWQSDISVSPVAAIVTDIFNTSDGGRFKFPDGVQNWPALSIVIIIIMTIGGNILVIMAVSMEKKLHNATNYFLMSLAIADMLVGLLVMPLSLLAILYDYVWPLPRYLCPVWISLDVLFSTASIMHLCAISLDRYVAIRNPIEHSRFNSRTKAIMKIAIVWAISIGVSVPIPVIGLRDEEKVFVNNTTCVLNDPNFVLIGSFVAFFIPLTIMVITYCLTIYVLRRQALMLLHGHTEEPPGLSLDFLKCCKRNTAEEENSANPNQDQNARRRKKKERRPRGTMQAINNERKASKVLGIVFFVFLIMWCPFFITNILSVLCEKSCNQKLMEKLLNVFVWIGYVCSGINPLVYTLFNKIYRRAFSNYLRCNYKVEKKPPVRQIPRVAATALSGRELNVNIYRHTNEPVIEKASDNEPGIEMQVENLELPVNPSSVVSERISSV
As to the kind of experiment: Binding affinity against 5-Hydroxy tryptamine 2C receptor.

For the compound `C[C@H](Nc1nc(N)nc(NCCOc2ccccc2)n1)c1ccccc1`, the Ki in data set [1] was 300 nM; in data set [2], greater than 1000 nM; in data set [3], 3 nM; in data set [5], greater than 1000 nM. This compound showed a bioavailability in data set [4] of 12%.
`C[C@H](Nc1nc(N)nc(NCCc2ccccn2)n1)c1ccc(F)cc1`: the Ki in data set [1] was greater than 1000 nM; in data set [2] it was greater than 1000 nM; in data set [3], 9 nM; in data set [5], 160 nM. The same compound showed a bioavailability in data set [4] of 15%.
For the compound `Cc1nc(NCCOc2ccccc2)nc(N[C@@H](C)c2ccccc2)n1`, in data set [3], the Ki was 54 nM.
On the same count and under the same terms, then `C[C@H](Nc1nc(NCCOc2ccccc2)nc(N(C)C)n1)c1ccccc1`, with 23 nM.
In the case of `C[C@H](Nc1nc(N)nc(NCCOc2ccc(F)cc2)n1)c1ccc(F)cc1`, the Ki in data set [1] was 100 nM; in data set [2], greater than 1000 nM; in data set [5], greater than 1000 nM. The bioavailability in data set [4] was 57%.
With `CC(Nc1nc(N)nc(NCCc2ccccc2)n1)c1ccc(F)cc1` (stereo not drawn), the Ki in data set [3] turned out to be 8 nM.
`C[C@H](Nc1ncnc(NCCOc2ccccc2)n1)c1ccccc1` returned a Ki in data set [3] of 3 nM.
`C[C@@H](Nc1nc(N)nc(NCCOc2ccccc2)n1)c1ccccc1` registered a Ki in data set [3] greater than 1000 nM.
Regarding `C[C@H](Nc1nc(N)nc(NCCc2ccc(F)cc2)n1)c1ccc(F)cc1`, the Ki turned out to be 200 nM in data set [1], 172 nM in data set [2], 2 nM in data set [3] and 20 nM in data set [5]. For the same compound, in data set [4], the bioavailability came out at 44%.
With `C[C@H](Nc1nc(F)nc(NCCOc2ccccc2)n1)c1ccccc1`, the Ki in data set [3] stood at 10 nM.
Take `CC(Nc1nc(N)nc(NCCc2cccs2)n1)c1ccc(F)cc1` (racemic): the Ki in data set [1] was greater than 1000 nM; in data set [2], 380 nM; in data set [3], 2 nM; in data set [5], 10 nM.
Regarding `CC(Nc1nc(N)nc(NCCCc2ccccc2)n1)c1ccccc1` (racemic), in data set [3], the affinity corresponds to a Ki of 60 nM.
The same measure, in the same setting: the result for `CC(Nc1nc(N)nc(NCCOc2ccccc2)n1)c1ccccc1` (racemic) reads 8 nM.
Same read-out and setting: then `CC(Nc1nc(N)nc(NCCc2cccnc2)n1)c1ccc(F)cc1` (racemic), with greater than 41000 nM; and `CC(Nc1nc(N)nc(NCCc2ccncc2)n1)c1ccc(F)cc1` (racemic), with greater than 1000 nM.

Source of the values: ChEMBL document CHEMBL1137159, “Aminotriazine 5-HT7 antagonists” (Bioorg Med Chem Lett, 2004).
